Data: ChEMBL document CHEMBL1140369, “Synthesis and SAR of 2-carboxylic acid indoles as inhibitors of plasminogen activator inhibitor-1” (Bioorg Med Chem Lett, 2005)

Legend:
[1] = molecular target: T1, Plasminogen activator inhibitor 1 (Homo sapiens, UniProt P05121); assay: Percentage inhibitory activity against Plasminogen activator inhibitor-1 at 10 uM
In short: (§1)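 Recombinant human PAI-1 with compound, then tPA added; restored tPA cleavage of a chromogenic substrate read spectrophotometrically and reported as % inhibition at single concentration. Buffer pH 6.6: Na2HPO4 50 mM, NaCl 200 mM, EDTA 1 mM, no serum protein.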

[2] = molecular target: T1, Plasminogen activator inhibitor 1; assay: Percentage inhibitory activity against Plasminogen activator inhibitor-1 at 25 uM; in short: as §1
[3] = molecular target: T1, Plasminogen activator inhibitor 1; assay: Percentage inhibitory activity against Plasminogen activator inhibitor-1 at 100 uM; in short: as §1
[4] = molecular target: T1, Plasminogen activator inhibitor 1; assay: Inhibitory concentration against Plasminogen activator inhibitor-1 by antibody assay

T1 sequence (P05121 whole entry): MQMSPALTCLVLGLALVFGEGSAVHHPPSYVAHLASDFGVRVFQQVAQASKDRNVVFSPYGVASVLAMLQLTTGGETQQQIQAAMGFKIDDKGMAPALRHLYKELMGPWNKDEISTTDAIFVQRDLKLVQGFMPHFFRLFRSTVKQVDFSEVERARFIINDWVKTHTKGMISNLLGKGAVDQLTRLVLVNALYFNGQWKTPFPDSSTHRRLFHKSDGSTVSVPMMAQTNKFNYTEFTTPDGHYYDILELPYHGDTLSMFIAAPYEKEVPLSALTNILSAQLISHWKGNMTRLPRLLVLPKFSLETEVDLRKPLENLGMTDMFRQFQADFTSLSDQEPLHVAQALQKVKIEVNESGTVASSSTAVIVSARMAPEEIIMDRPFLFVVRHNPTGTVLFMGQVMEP

| SMILES | Inhibition [1] | Inhibition [2] | Inhibition [3] | IC50 [4] |
| --- | --- | --- | --- | --- |
| O=C(O)c1c(-c2ccccc2)c2cc(NS(=O)(=O)c3cccc4cccnc34)ccc2n1Cc1ccccc1 | 8% | 43% |  |  |
| O=C(O)c1cc2cc(NS(=O)(=O)c3ccccc3)ccc2n1Cc1ccccc1 |  |  | 32% |  |
| CC(C)(C)c1ccc(Nc2ccc3c(c2)c(-c2ccccc2)c(C(=O)O)n3Cc2ccc(-c3ccccc3)cc2)cc1 | 52% | 80% |  |  |
| Cn1c(C(=O)O)c(-c2ccccc2)c2cc(NS(=O)(=O)c3cccc4cccnc34)ccc21 | 0% | 1% |  |  |
| O=C(O)c1c(-c2ccccc2)c2cc(NS(=O)(=O)c3ccc(-c4ccccc4)cc3)ccc2n1Cc1ccccc1 | 44% | 61% |  |  |
| CCCCS(=O)(=O)Nc1ccc2c(c1)cc(C(=O)O)n2Cc1ccccc1 |  |  | 14% |  |
| O=C(O)c1c(-c2ccccc2)c2cc(Nc3ccc(-c4ccccc4)cc3)ccc2n1Cc1ccccc1 | 36% | 71% |  |  |
| O=C(O)c1c(-c2ccccc2)c2cc(NS(=O)(=O)c3ccc(OC(F)(F)F)cc3)ccc2n1Cc1ccccc1 | 33% | 81% |  |  |
| O=C(Nc1ccc(Cl)c(Cl)c1)c1ccc(CNc2cc([N+](=O)[O-])ccc2C(=O)O)cc1 | 3% | 51% | 74% | 17.8 µM |
| Cn1c(C(=O)O)c(-c2ccccc2)c2cc(NS(=O)(=O)c3ccc(OC(F)(F)F)cc3)ccc21 | 0% | 19% |  |  |
| CC(C)(C)c1ccc(S(=O)(=O)Nc2ccc3c(c2)c(-c2ccccc2)c(C(=O)O)n3Cc2ccccc2)cc1 | 41% | 82% |  |  |
| O=C(Nc1ccc2c(c1)c(-c1ccccc1)c(C(=O)O)n2Cc1ccccc1)c1ccc(F)cc1F | 24% | 43% |  |  |
| Cn1c(C(=O)O)c(-c2ccccc2)c2cc(NS(=O)(=O)c3ccc(C(C)(C)C)cc3)ccc21 | 5% | 46% |  |  |
| Cc1cccc(Nc2ccc3c(c2)c(-c2ccccc2)c(C(=O)O)n3Cc2ccccc2)c1 | 24% | 69% |  |  |
| O=C(O)c1cc2cc(NS(=O)(=O)c3ccc(-c4ccccc4)cc3)ccc2n1Cc1ccccc1 |  | 49% | 64% | 63.1 µM |
| O=C(O)C(=O)c1cn(Cc2ccccc2)c2ccc(-c3ccc(OC(F)(F)F)cc3)cc12 | 0% | 47% | 83% |  |
| O=C(O)c1c(-c2ccccc2)c2cc(-n3cccc3)ccc2n1Cc1ccccc1 | 12% | 69% |  |  |
| Cn1c(C(=O)O)c(-c2ccccc2)c2cc(NS(=O)(=O)c3ccc(-c4ccccc4)cc3)ccc21 | 11% | 68% |  |  |
| Cc1ccc(C)n1-c1ccc2c(c1)c(-c1ccccc1)c(C(=O)O)n2Cc1ccccc1 | 23% | 83% |  |  |
| CC(C)(C)c1ccc(Nc2ccc3c(c2)c(-c2ccccc2)c(C(=O)O)n3Cc2ccccc2)cc1 | 45% | 73% |  |  |
| O=C(O)c1cc2cc(NS(=O)(=O)c3ccc(Cl)c(Cl)c3)ccc2n1Cc1ccccc1 |  |  | 62% |  |
| O=C(Nc1ccc2c(c1)c(-c1ccccc1)c(C(=O)O)n2Cc1ccccc1)Nc1ccc(F)cc1F | 27% | 61% |  |  |
| O=C(O)c1c(-c2ccccc2)c2cc(NS(=O)(=O)c3ccccc3)ccc2n1Cc1ccc(-c2ccccc2)cc1 | 79% | 87% |  |  |
